One experiment addresses T1, PAR1 (Homo sapiens, UniProt P25116).
T1 sequence (P25116 22-425): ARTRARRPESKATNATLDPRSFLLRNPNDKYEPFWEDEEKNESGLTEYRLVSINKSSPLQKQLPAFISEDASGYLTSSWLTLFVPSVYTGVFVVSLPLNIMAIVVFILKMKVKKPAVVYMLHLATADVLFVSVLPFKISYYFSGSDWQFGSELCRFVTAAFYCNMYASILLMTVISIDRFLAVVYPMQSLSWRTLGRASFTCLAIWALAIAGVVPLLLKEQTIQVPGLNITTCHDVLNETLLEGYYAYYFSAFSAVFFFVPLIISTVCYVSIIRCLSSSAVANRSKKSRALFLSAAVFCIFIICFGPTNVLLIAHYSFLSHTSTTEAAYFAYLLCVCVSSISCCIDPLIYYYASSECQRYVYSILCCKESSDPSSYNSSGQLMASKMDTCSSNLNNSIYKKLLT
As to the kind of experiment: MEIRS cellular response of A431 cells to PAR1 activating peptide. The experiment is classed as cell-based. A digest of the protocol: (§1)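 A431 cells (ATCC, passage <15) were seeded at ~500,000/mL in DMEM + 10% FBS on fibronectin-coated (10 μg/mL) metasurface wells and incubated overnight. Medium was then swapped to L15 + 1% antibiotic-antimycotic. One baseline spectrum preceded manual addition of peptide in L15. FTIR reflectance was taken at room temperature, every 4 min per well, for 1 h. Spectra were differenced from t = 0, and first-PC signals were extracted from the protein, plasmonic and lipid windows (mean ± standard error, n = 4).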

Another experiment deals with PAR1/PAR2. The experiment in a line: MEIRS cellular response of A431 cells to PAR peptides / control peptide. The format is cell-based, human. A digest of the protocol: as §1
For a further experiment, the system named is A431 cells. As to the kind of experiment: Phase contrast imaging of cell spreading on coated metasurfaces. The experiment is classed as cell-based, human. The following applies: Fig. S2.
Experiment [1] deals with cells (cell type not given). The following applies: among others, including collagen and PDL; cited from earlier work.

On to SFLLR-NH2, for which the “course of cellular signal after maximal point” value at PAR1 (MEIRS PC1 signal) is given as “decreased right after the maximal point was reached”. In addition, at PAR1 (MEIRS PC1 signal, after peak), the “duration of gradual decrease in cellular signal back to baseline level” value was “about 30 min”. Further, the “time of cellular signal peak after peptide addition” value at PAR1 (MEIRS PC1 signal, Δt = 4 min, n = 4) fell in the range of 8 to 12 min. For the same substance, the “initial change in cellular signal on addition of peptide” value on PAR1 (as soon as the peptides were added) is “rapid increase in the cellular signal”. Further, the “peak amplitude of cellular signal (SFLLR vs SLIGKV)” value with PAR1/PAR2 (100 μM) is “similar”.
On to fibronectin, for which, in the experiment on A431 cells, the “cell spreading, phase contrast morphology” value was “cells spread well”. The “best coating material by electric impedance” value in experiment [1] was “often the best coating material”.
Turning to VKGILS-NH2, the “cellular response to control peptide” value in the experiment with PAR1/PAR2 (MEIRS PC1 signal, n = 4) is recorded as “very little response from the cells”.

Source of the values: paper PMC10159923 (Lab on a chip, 2023).
